Laboratory results taken from publication PMC4984525 (Cancer, 2011).

Columns and labels:
HCT-116 = HCT-116 subcutaneous xenograft, mouse; cited from earlier work
[1] = system: relapsed or refractory AML or high-grade myelodysplastic syndromes; experiment: Clinical efficacy; type: in vivo, human
Procedure, shortened: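 Open-label, multicentre dose escalation in patients ≥17 y (ECOG 0–2). Test compound given IV over 1 h, on Day 1 (from 2.5 mg/m2) or on Days 1, 3 and 5 (from 0.8 mg/m2/day). Escalation steps were 50%, then 30%. Complete and partial remissions were scored during induction and later cycles; MDS used modified IWG criteria. Hydroxyurea was allowed during days 1–14.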

A2780 = A2780 subcutaneous xenograft, mouse; cited from earlier work
HCT15 = HCT15 subcutaneous xenograft, mouse; cited from earlier work
K562 = K562 subcutaneous xenograft, mouse; cited from earlier work
[2] = system: patients with advanced or refractory myeloid leukemias; experiment: Phase 1 dose-escalation: safety, DLT and MTD; type: in vivo
[3] = Plasma pharmacokinetics of ARRY-520; type: in vivo, human; details: for coefficient of variation (CV) for CL: inter-patient variability; for AUC(0-t) / clearance / Cmax / MRT / Tmax / Vd / half-life: human, plasma, intravenous; for MRT / Tmax / half-life: median (min-max); for Vd: mean (%CV)

Question: With `CON(C)C(=O)N1N=C(c2cc(F)ccc2F)S[C@@]1(CCCN)c1ccccc1` [ARRY-520] as the molecule, how does the anti-cancer efficacy (HCT-116) read?
Answer: The anti-cancer efficacy was “demonstrated anti-cancer efficacy”.

Question: And the “partial response, %” value ([1]; 34 patients with efficacy data)?
Answer: The value was 3%.

Question: What about the “partial response, patients n” value ([1]; 34 patients with efficacy data) of the same molecule?
Answer: Its value is 1.

Question: What about the complete remissions ([1]; heavily pretreated relapsed/refractory AML or MDS) of the same molecule?
Answer: The complete remissions was “did not observe complete remissions”.

Question: And the anti-cancer efficacy (A2780)?
Answer: The anti-cancer efficacy was “demonstrated anti-cancer efficacy”.

Question: What about the anti-cancer efficacy (HCT15) of the same molecule?
Answer: The anti-cancer efficacy was “demonstrated anti-cancer efficacy”.

Question: And the anti-cancer efficacy (K562)?
Answer: The anti-cancer efficacy was “demonstrated anti-cancer efficacy”.

Question: What about the “MTD, total dose” value ([2]; Schedule 2 (Days 1, 3 and 5)) of the same molecule?
Answer: The value was 4.5 mg/m^2.

Question: What about the “died within 30 days following discontinuation of ARRY-520, %” value ([2]; all patients) of the same molecule?
Answer: The value was 17%.

Question: And the “died within 30 days following discontinuation of ARRY-520, patients n” value ([2]; all patients)?
Answer: Its value is 6.

Question: What about the “Grades 3 or 4 reversible drug-related myelosuppression, patients” value ([2]; human, in vivo) of the same molecule?
Answer: The value was 33/36.

Question: And the “adverse events leading to discontinuation, % of patients” value ([2]; human, in vivo)?
Answer: Its value is 8%.

Question: What about the “adverse events leading to discontinuation, patients n” value ([2]; human, in vivo) of the same molecule?
Answer: The value was 3.

Question: And the “asymptomatic Grade 1 QTc prolongation, % of patients” value ([2]; human, in vivo)?
Answer: Its value is 22%.

Question: And the “asymptomatic Grade 1 QTc prolongation, patients n” value ([2]; human, in vivo)?
Answer: Its value is 8.

Question: What about the “asymptomatic Grade 2 QTc prolongation, % of patients” value ([2]; human, in vivo) of the same molecule?
Answer: The value was 3%.

Question: What about the “asymptomatic Grade 2 QTc prolongation, patients n” value ([2]; human, in vivo) of the same molecule?
Answer: The value was 1.

Question: What about the “drug-related SAE bacteremia, %” value ([2]; human, in vivo) of the same molecule?
Answer: Its value is 3%.

Question: And the “drug-related SAE diarrhea, %” value ([2]; human, in vivo)?
Answer: The value was 3%.

Question: And the “drug-related SAE exfoliative rash, %” value ([2]; human, in vivo)?
Answer: Its value is 3%.

Question: What about the “drug-related SAE hyperbilirubinemia, %” value ([2]; human, in vivo) of the same molecule?
Answer: Its value is 3%.

Question: And the “drug-related SAE neutropenic fever, %” value ([2]; human, in vivo)?
Answer: Its value is 8%.

Question: What about the “drug-related SAE palmar-plantar erythrodysesthesia, %” value ([2]; human, in vivo) of the same molecule?
Answer: The value was 6%.

Question: And the “drug-related SAE pancytopenia, %” value ([2]; human, in vivo)?
Answer: The value was 3%.

Question: What about the “drug-related SAE stomatitis, %” value ([2]; human, in vivo) of the same molecule?
Answer: The value was 3%.

Question: And the “patients with one or more SAEs related to study drug, %” value ([2]; human, in vivo)?
Answer: Its value is 28%.

Question: And the “Dose-limiting toxicities (DLT)” value ([2]; in vivo)?
Answer: Its value is “mucositis, exfoliative rash, hand-foot syndrome and hyperbilirubinemia”.

Question: What about the Neurotoxicity ([2]; in vivo) of the same molecule?
Answer: The Neurotoxicity was “not observed”.

Question: And the “other clinically significant ECG changes” value ([2]; in vivo)?
Answer: Its value is “No other clinically significant ECG changes were observed”.

Question: And the “coefficient of variation (CV) for CL” value ([3]; Schedule 1, Cycle 1)?
Answer: Its value is 50.7%.

Question: What about the “coefficient of variation (CV) for CL” value ([3]; Schedule 1, Cycle 2) of the same molecule?
Answer: Its value is 77.1%.

Question: And the “time plasma concentrations maintained above 2 ng/mL” value ([3]; Schedule 1, following a single infusion, postinitiation of infusion, all cohorts)?
Answer: The value was “greater than 7 days”.

Question: And the “time geometric mean plasma concentrations maintained above 2 ng/mL” value ([3]; Schedule 2, all cohorts)?
Answer: The value was “more than 14 days”.

Question: And the “overall ratio of AUC0–24 on Day 5 compared to Day 1” value ([3]; Schedule 2, dosing at 48-hour intervals)?
Answer: The value was 2.23.

Question: And the AUC(0-t) ([3]; 0.8 mg/m^2, AUC0–24, Schedule 2, Cycle 1 Day 1, 0.8 mg/m^2 (N=3), geometric mean (geometric %CV))?
Answer: Its AUC(0-t) is 116 ng·h/mL.

Question: What about the AUC(0-t) ([3]; 0.8 mg/m^2, AUC0–24, Schedule 2, Cycle 1 Day 5, 0.8 mg/m^2 (N=3), geometric mean (geometric %CV)) of the same molecule?
Answer: Its AUC(0-t) is 179 ng·h/mL.

Question: And the clearance ([3]; 0.8 mg/m^2, CL, Schedule 2, Cycle 1 Day 1, 0.8 mg/m^2 (N=3), geometric mean (geometric %CV))?
Answer: Its clearance is 109 mL/min.

Question: And the clearance ([3]; 0.8 mg/m^2, CL, Schedule 2, Cycle 1 Day 5, 0.8 mg/m^2 (N=3), geometric mean (geometric %CV))?
Answer: Its clearance is 33.8 mL/min.

Question: What about the Cmax ([3]; 0.8 mg/m^2, Cmax, Schedule 2, Cycle 1 Day 1, 0.8 mg/m^2 (N=3), geometric mean (geometric %CV)) of the same molecule?
Answer: The Cmax was 19.5 ng/mL.

Question: And the Cmax ([3]; 0.8 mg/m^2, Cmax, Schedule 2, Cycle 1 Day 5, 0.8 mg/m^2 (N=3), geometric mean (geometric %CV))?
Answer: Its Cmax is 25.3 ng/mL.

Question: What about the MRT ([3]; 0.8 mg/m^2, MRT, Schedule 2, Cycle 1 Day 5, 0.8 mg/m^2 (N=3)) of the same molecule?
Answer: Its MRT is 130 h.

Question: What about the Tmax ([3]; 0.8 mg/m^2, Tmax, Schedule 2, Cycle 1 Day 1, 0.8 mg/m^2 (N=3)) of the same molecule?
Answer: Its Tmax is 1 h.

Question: And the Tmax ([3]; 0.8 mg/m^2, Tmax, Schedule 2, Cycle 1 Day 5, 0.8 mg/m^2 (N=3))?
Answer: Its Tmax is 1.08 h.

Question: What about the Vd ([3]; 0.8 mg/m^2, Vss, Schedule 2, Cycle 1 Day 1, 0.8 mg/m^2 (N=3)) of the same molecule?
Answer: Its Vd is 295 L.

Question: What about the Vd ([3]; 0.8 mg/m^2, Vss, Schedule 2, Cycle 1 Day 5, 0.8 mg/m^2 (N=3)) of the same molecule?
Answer: The Vd was 193 L.

Question: What about the half-life ([3]; 0.8 mg/m^2, t1/2, Schedule 2, Cycle 1 Day 1, 0.8 mg/m^2 (N=3)) of the same molecule?
Answer: The half-life was 29.8 h.

Question: What about the half-life ([3]; 0.8 mg/m^2, t1/2, Schedule 2, Cycle 1 Day 5, 0.8 mg/m^2 (N=3)) of the same molecule?
Answer: Its half-life is 92.5 h.

Question: And the AUC(0-t) ([3]; 1.2 mg/m^2, AUC0–24, Schedule 2, Cycle 1 Day 1, 1.2 mg/m^2 (N=6), geometric mean (geometric %CV))?
Answer: The AUC(0-t) was 133 ng·h/mL.

Question: And the AUC(0-t) ([3]; 1.2 mg/m^2, AUC0–24, Schedule 2, Cycle 1 Day 5, 1.2 mg/m^2 (N=6), geometric mean (geometric %CV))?
Answer: The AUC(0-t) was 320 ng·h/mL.

Question: And the clearance ([3]; 1.2 mg/m^2, CL, Schedule 2, Cycle 1 Day 1, 1.2 mg/m^2 (N=6), geometric mean (geometric %CV))?
Answer: The clearance was 130 mL/min.

Question: What about the clearance ([3]; 1.2 mg/m^2, CL, Schedule 2, Cycle 1 Day 5, 1.2 mg/m^2 (N=6), geometric mean (geometric %CV)) of the same molecule?
Answer: The clearance was 15.8 mL/min.

Question: And the Cmax ([3]; 1.2 mg/m^2, Cmax, Schedule 2, Cycle 1 Day 1, 1.2 mg/m^2 (N=6), geometric mean (geometric %CV))?
Answer: Its Cmax is 18.8 ng/mL.

Question: And the Cmax ([3]; 1.2 mg/m^2, Cmax, Schedule 2, Cycle 1 Day 5, 1.2 mg/m^2 (N=6), geometric mean (geometric %CV))?
Answer: Its Cmax is 24.3 ng/mL.

Question: What about the MRT ([3]; 1.2 mg/m^2, MRT, Schedule 2, Cycle 1 Day 5, 1.2 mg/m^2 (N=6)) of the same molecule?
Answer: The MRT was 134 h.

Question: And the Tmax ([3]; 1.2 mg/m^2, Tmax, Schedule 2, Cycle 1 Day 1, 1.2 mg/m^2 (N=6))?
Answer: Its Tmax is 1.09 h.

Question: What about the Tmax ([3]; 1.2 mg/m^2, Tmax, Schedule 2, Cycle 1 Day 5, 1.2 mg/m^2 (N=6)) of the same molecule?
Answer: Its Tmax is 1 h.

Question: What about the Vd ([3]; 1.2 mg/m^2, Vss, Schedule 2, Cycle 1 Day 1, 1.2 mg/m^2 (N=6)) of the same molecule?
Answer: The Vd was 363 L.

Question: And the Vd ([3]; 1.2 mg/m^2, Vss, Schedule 2, Cycle 1 Day 5, 1.2 mg/m^2 (N=6))?
Answer: The Vd was 239 L.

Question: What about the half-life ([3]; 1.2 mg/m^2, t1/2, Schedule 2, Cycle 1 Day 1, 1.2 mg/m^2 (N=6)) of the same molecule?
Answer: Its half-life is 25.6 h.

Question: What about the half-life ([3]; 1.2 mg/m^2, t1/2, Schedule 2, Cycle 1 Day 5, 1.2 mg/m^2 (N=6)) of the same molecule?
Answer: Its half-life is 94.9 h.

Question: And the AUC(0-t) ([3]; 1.5 mg/m^2, AUC0–24, Schedule 2, Cycle 1 Day 1, 1.5 mg/m^2 (N=6), geometric mean (geometric %CV))?
Answer: Its AUC(0-t) is 264 ng·h/mL.

Question: And the AUC(0-t) ([3]; 1.5 mg/m^2, AUC0–24, Schedule 2, Cycle 1 Day 5, 1.5 mg/m^2 (N=6), geometric mean (geometric %CV))?
Answer: Its AUC(0-t) is 667 ng·h/mL.

Question: And the clearance ([3]; 1.5 mg/m^2, CL, Schedule 2, Cycle 1 Day 1, 1.5 mg/m^2 (N=6), geometric mean (geometric %CV))?
Answer: The clearance was 98.3 mL/min.

Question: What about the clearance ([3]; 1.5 mg/m^2, CL, Schedule 2, Cycle 1 Day 5, 1.5 mg/m^2 (N=6), geometric mean (geometric %CV)) of the same molecule?
Answer: Its clearance is 18.5 mL/min.

Question: What about the Cmax ([3]; 1.5 mg/m^2, Cmax, Schedule 2, Cycle 1 Day 1, 1.5 mg/m^2 (N=6), geometric mean (geometric %CV)) of the same molecule?
Answer: The Cmax was 57.9 ng/mL.

Question: What about the Cmax ([3]; 1.5 mg/m^2, Cmax, Schedule 2, Cycle 1 Day 5, 1.5 mg/m^2 (N=6), geometric mean (geometric %CV)) of the same molecule?
Answer: Its Cmax is 134 ng/mL.

Question: What about the MRT ([3]; 1.5 mg/m^2, MRT, Schedule 2, Cycle 1 Day 5, 1.5 mg/m^2 (N=6)) of the same molecule?
Answer: Its MRT is 119 h.

Question: What about the Tmax ([3]; 1.5 mg/m^2, Tmax, Schedule 2, Cycle 1 Day 1, 1.5 mg/m^2 (N=6)) of the same molecule?
Answer: The Tmax was 1 h.

Question: What about the Tmax ([3]; 1.5 mg/m^2, Tmax, Schedule 2, Cycle 1 Day 5, 1.5 mg/m^2 (N=6)) of the same molecule?
Answer: The Tmax was 1.02 h.

Question: What about the Vd ([3]; 1.5 mg/m^2, Vss, Schedule 2, Cycle 1 Day 1, 1.5 mg/m^2 (N=6)) of the same molecule?
Answer: Its Vd is 251 L.

Question: What about the Vd ([3]; 1.5 mg/m^2, Vss, Schedule 2, Cycle 1 Day 5, 1.5 mg/m^2 (N=6)) of the same molecule?
Answer: Its Vd is 169 L.

Question: What about the half-life ([3]; 1.5 mg/m^2, t1/2, Schedule 2, Cycle 1 Day 1, 1.5 mg/m^2 (N=6)) of the same molecule?
Answer: Its half-life is 26.1 h.

Question: And the half-life ([3]; 1.5 mg/m^2, t1/2, Schedule 2, Cycle 1 Day 5, 1.5 mg/m^2 (N=6))?
Answer: Its half-life is 82.2 h.

Question: And the AUC(0-t) ([3]; 1.8 mg/m^2, AUC0–24, Schedule 2, Cycle 1 Day 1, 1.8 mg/m^2 (N=2), geometric mean)?
Answer: The AUC(0-t) was 208 ng·h/mL.
